Key:
Assay type in all cases: functional
Set-up in all cases: scale not given: the % may be the effect or the level left
SF-268 = experiment: Growth inhibition of human SF268 cells assessed tumor cell growth at 10^-5 M
How it was run: (§1)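 NCI 60-human-tumor-cell-line panel screen. Each compound was tested at a single concentration of 10^-5 M, and percent growth of tumor cells was recorded for each cell line. Growth inhibition was expressed from these percent-growth values.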

MDA-MB-468 = experiment: Growth inhibition of human MDA-MB-468 cells assessed tumor cell growth at 10^-5 M; how it was run: as §1
OVCAR-5 = experiment: Growth inhibition of human OVCAR5 cells assessed tumor cell growth at 10^-5 M; how it was run: as §1
SF-539 = experiment: Growth inhibition of human SF539 cells assessed tumor cell growth at 10^-5 M; how it was run: as §1
A498 = experiment: Growth inhibition of human A498 cells assessed tumor cell growth at 10^-5 M; how it was run: as §1
NCI/ADR-RES = experiment: Growth inhibition of human NCI/ADR-RES cells assessed tumor cell growth at 10^-5 M; how it was run: as §1
SW-620 = experiment: Growth inhibition of human SW620 cells assessed tumor cell growth at 10^-5 M
How it was run: (§2)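 Single-dose screen at 10^-5 M across the 60 human tumor cell line panel, run to NCI standards. The value is the percent growth of each cell line in the presence of compound. Compounds active at this dose moved on to five-concentration testing (10^-4 to 10^-8 M).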

MOLT-4 = experiment: Growth inhibition of human MOLT4 cells assessed tumor cell growth at 10^-5 M; how it was run: as §1
TK-10 = experiment: Growth inhibition of human TK10 cells assessed tumor cell growth at 10^-5 M; how it was run: as §2
CAKI-1 = experiment: Growth inhibition of human Caki1 cells assessed tumor cell growth at 10^-5 M; how it was run: as §1
UACC-257 = experiment: Growth inhibition of human UACC257 cells assessed tumor cell growth at 10^-5 M; how it was run: as §2
786-0 = experiment: Growth inhibition of human 786-0 cells assessed tumor cell growth at 10^-5 M; how it was run: as §1
MDA-MB-435 = experiment: Growth inhibition of human MDA-MB-435 cells assessed tumor cell growth at 10^-5 M; how it was run: as §1
UO-31 = experiment: Growth inhibition of human UO31 cells assessed tumor cell growth at 10^-5 M; how it was run: as §2
[1] = Growth inhibition of human Hs 578T cells assessed tumor cell growth at 10^-5 M; how it was run: as §1
SNB-19 = experiment: Growth inhibition of human SNB19 cells assessed tumor cell growth at 10^-5 M; how it was run: as §2
PC-3 = experiment: Growth inhibition of human PC3 cells assessed tumor cell growth at 10^-5 M; how it was run: as §1
KM12 = experiment: Growth inhibition of human KM12 cells assessed tumor cell growth at 10^-5 M; how it was run: as §1
MDA-MB-231 = experiment: Growth inhibition of human MDA-MB-231 cells assessed tumor cell growth at 10^-5 M; how it was run: as §1
U-251 = experiment: Growth inhibition of human U251 cells assessed tumor cell growth at 10^-5 M; how it was run: as §2
NCI-H23 = experiment: Growth inhibition of human NCI-H23 cells assessed tumor cell growth at 10^-5 M; how it was run: as §1
SK-OV-3 = experiment: Growth inhibition of human SKOV3 cells assessed tumor cell growth at 10^-5 M; how it was run: as §1
T47D = experiment: Growth inhibition of human T47D cells assessed tumor cell growth at 10^-5 M; how it was run: as §2
HCC 2998 = experiment: Growth inhibition of human HCC2998 cells assessed tumor cell growth at 10^-5 M; how it was run: as §1
A549 = experiment: Growth inhibition of human A549 cells assessed tumor cell growth at 10^-5 M; how it was run: as §1
SN12C = experiment: Growth inhibition of human SN12C cells assessed tumor cell growth at 10^-5 M; how it was run: as §1
HCT-15 = experiment: Growth inhibition of human HCT15 cells assessed tumor cell growth at 10^-5 M; how it was run: as §1
IGROV-1 = experiment: Growth inhibition of human IGROV1 cells assessed tumor cell growth at 10^-5 M; how it was run: as §1
RXF 393 = experiment: Growth inhibition of human RXF393 cells assessed tumor cell growth at 10^-5 M; how it was run: as §1
HOP-62 = experiment: Growth inhibition of human HOP62 cells assessed tumor cell growth at 10^-5 M; how it was run: as §1
COLO 205 = experiment: Growth inhibition of human COLO205 cells assessed tumor cell growth at 10^-5 M; how it was run: as §1
[2] = Growth inhibition of human […] cells assessed tumor cell growth at 10^-5 M; how it was run: as §1
NCI-H322M = experiment: Growth inhibition of human NCI-H322M cells assessed tumor cell growth at 10^-5 M; how it was run: as §1
Malme-3M = experiment: Growth inhibition of human MALME-3M cells assessed tumor cell growth at 10^-5 M; how it was run: as §1
SK-MEL-2 = experiment: Growth inhibition of human SK-MEL-2 cells assessed tumor cell growth at 10^-5 M; how it was run: as §1
SK-MEL-5 = experiment: Growth inhibition of human SK-MEL-5 cells assessed tumor cell growth at 10^-5 M; how it was run: as §1
OVCAR-3 = experiment: Growth inhibition of human OVCAR3 cells assessed tumor cell growth at 10^-5 M; how it was run: as §1
ACHN = experiment: Growth inhibition of human ACHN cells assessed tumor cell growth at 10^-5 M; how it was run: as §1
LOX IMVI = experiment: Growth inhibition of human LOXIMVI cells assessed tumor cell growth at 10^-5 M; how it was run: as §1
NCI-H522 = experiment: Growth inhibition of human NCI-H522 cells assessed tumor cell growth at 10^-5 M; how it was run: as §1
CCRF-CEM = experiment: Growth inhibition of human CCRF-CEM cells assessed tumor cell growth at 10^-5 M; how it was run: as §1
HT-29 = experiment: Growth inhibition of human HT-29 cells assessed tumor cell growth at 10^-5 M; how it was run: as §1
UACC-62 = experiment: Growth inhibition of human UACC62 cells assessed tumor cell growth at 10^-5 M; how it was run: as §2
HOP-92 = experiment: Growth inhibition of human HOP92 cells assessed tumor cell growth at 10^-5 M; how it was run: as §1
HL-60(TB) = experiment: Growth inhibition of human HL-60(TB) cells assessed tumor cell growth at 10^-5 M
How it was run: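 HL-60(TB), part of the 60-line panel, tested at a single concentration of 10^-5 M. The read-out is percent tumor cell growth relative to untreated growth.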

NCI-H226 = experiment: Growth inhibition of human NCI-H226 cells assessed tumor cell growth at 10^-5 M; how it was run: as §1
K562 = experiment: Growth inhibition of human K562 cells assessed tumor cell growth at 10^-5 M; how it was run: as §1
DU-145 = experiment: Growth inhibition of human DU145 cells assessed tumor cell growth at 10^-5 M; how it was run: as §1
HCT-116 = experiment: Growth inhibition of human HCT116 cells assessed tumor cell growth at 10^-5 M; how it was run: as §1
NCI-H460 = experiment: Growth inhibition of human NCI-H460 cells assessed tumor cell growth at 10^-5 M; how it was run: as §1
OVCAR-8 = experiment: Growth inhibition of human OVCAR8 cells assessed tumor cell growth at 10^-5 M; how it was run: as §1
M14 = experiment: Growth inhibition of human M14 cells assessed tumor cell growth at 10^-5 M; how it was run: as §1
BT-549 = experiment: Growth inhibition of human BT549 cells assessed tumor cell growth at 10^-5 M; how it was run: as §1

C#CCN1C(=O)/C(=C\c2cn(CC#C)c3ccccc23)c2ccccc21
Activity (SF-268): 95.6% | Activity (MDA-MB-468): 133% | Activity (OVCAR-5): 101% | Activity (SF-539): 91.5% | Activity (A498): 101% | Activity (NCI/ADR-RES): 106% | Activity (SW-620): 102% | Activity (MOLT-4): 87.3% | Activity (TK-10): 112% | Activity (CAKI-1): 120% | Activity (UACC-257): 97.8% | Activity (786-0): 109% | Activity (MDA-MB-435): 114% | Activity (UO-31): 74.9% | Activity [1]: 105% | Activity (SNB-19): 96.7% | Activity (PC-3): 80% | Activity (KM12): 101% | Activity (MDA-MB-231): 82.7% | Activity (U-251): 98.4% | Activity (NCI-H23): 92% | Activity (SK-OV-3): 97.8% | Activity (T47D): 96.4% | Activity (HCC 2998): 107% | Activity (A549): 98.9% | Activity (SN12C): 89.2% | Activity (HCT-15): 104% | Activity (IGROV-1): 91.2% | Activity (RXF 393): 126% | Activity (HOP-62): 102% | Activity (COLO 205): 77.9% | Activity [2]: 90.9% | Activity (NCI-H322M): 110% | Activity (Malme-3M): 161% | Activity (SK-MEL-2): 99.8% | Activity (SK-MEL-5): 91% | Activity (OVCAR-3): 102% | Activity (ACHN): 92.7% | Activity (LOX IMVI): 103% | Activity (NCI-H522): 96.6% | Activity (CCRF-CEM): 86% | Activity (HT-29): 101% | Activity (UACC-62): 78.4% | Activity (HOP-92): 75.1% | Activity (HL-60(TB)): 101.9% | Activity (NCI-H226): 86.5% | Activity (K562): 87.4% | Activity (DU-145): 109% | Activity (HCT-116): 97.4% | Activity (NCI-H460): 98.6% | Activity (OVCAR-8): 95.6% | Activity (M14): 98.6% | Activity (BT-549): 96.7%
